According to ChEMBL document CHEMBL1148177, “Starfish saponins, Part 50. Steroidal glycosides from the Okinawan starfish Nardoa tuberculata” (1993):
The source made the active and inactive calls. The calls are words filed in the database; no cut-off is given here.

What was measured:
Sphaerechinus granularis [1] = test: Inhibition of sea urchin egg fertilization after 10 mins; format: functional
Method in brief: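 Sphaerechinus granularis eggs, each experiment using eggs from a single female, about 50,000 eggs/ml. Eggs were treated 10 min with compound in MeOH-H2O (20:80), diluted five-fold with filtered sea water and fertilized. Controls were handled the same way. Cleavage was checked by light microscopy in vivo at 10 min and 2 h. Values are given as LD50 (M).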

Sphaerechinus granularis [2] = test: Inhibition of sea urchin egg fertilization at <10 uM after 10 mins
Cladosporium cucumerinum = test: Antifungal activity against Cladosporium cucumerinum; format: functional
Method in brief: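 Direct bioautography on TLC: samples spotted on TLC plates, then sprayed with a suspension of Cladosporium cucumerinum. Activity is recorded as the minimum inhibition dose in μg spotted.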

SMILES | LD50 (Sphaerechinus granularis [1]) | Activity (Sphaerechinus granularis [2]) | MIC (Cladosporium cucumerinum) [µg]
CC(C)[C@@H](O)CC[C@@H](C)[C@H]1C[C@@H](O)[C@@H]2[C@]1(C)CC[C@@H]1[C@@]3(C)CC[C@H](O)[C@H](O)[C@@H]3[C@@H](O)C[C@]12O | 1 ×10⁻⁶ M | – | –
CC(C)[C@@H](O)CC[C@@H](C)[C@H]1C[C@@H](O)[C@@H]2[C@]1(C)CC[C@@H]1[C@@]3(C)CC[C@H](O)C[C@@H]3[C@@H](O)C[C@]12O | – | inactive | 3
CO[C@H]1[C@H](O[C@H]2[C@H](OCC[C@@H](CC[C@@H](C)[C@H]3[C@@H](O)[C@@H](O)[C@@H]4[C@]3(C)CC[C@@H]3[C@@]5(C)CC[C@H](O)[C@H](O)[C@@H]5[C@@H](O)C[C@]34O)C(C)C)OC[C@@H](O)[C@@H]2O)OC[C@@H](O)[C@@H]1O [HALITYLOSIDE A] | 1 ×10⁻⁵ M | – | 40
CO[C@H]1[C@H](O[C@H]2[C@H](OCC[C@@H](CC[C@@H](C)[C@H]3[C@@H](O)[C@@H](O)[C@@H]4[C@]3(C)CC[C@@H]3[C@@]5(C)CC[C@H](O)C[C@@H]5[C@@H](O)C[C@]34O)C(C)C)OC[C@@H](O)[C@@H]2O)OC[C@@H](O)[C@@H]1O [HALITYLOSIDE B] | 1 ×10⁻⁵ M | – | –
CO[C@H]1[C@H](O[C@H]2[C@H](O[C@@H](CC[C@@H](C)[C@H]3C[C@@H](O)[C@@H]4[C@]3(C)CC[C@@H]3[C@@]5(C)CC[C@H](O)[C@H](O)[C@@H]5[C@@H](O)C[C@]34O)C(C)C)O[C@@H](CO)[C@@H]2O)OC[C@@H](OC)[C@@H]1O [HALITYLOSIDE D] | 1 ×10⁻⁶ M | – | –
CO[C@H]1[C@H](O[C@H]2[C@H](O[C@@H](CC[C@@H](C)[C@H]3C[C@@H](O)[C@@H]4[C@]3(C)CC[C@@H]3[C@@]5(C)CC[C@H](O)C[C@@H]5[C@@H](O)C[C@]34O)C(C)C)O[C@@H](CO)[C@@H]2O)OC[C@@H](OC)[C@@H]1O [HALITYLOSIDE E] | 1 ×10⁻⁷ M | – | 10
CO[C@H]1[C@H](O[C@H]2[C@H](O[C@@H](CC[C@@H](C)[C@H]3C[C@@H](O)[C@@H]4[C@]3(C)CC[C@@H]3[C@@]5(C)CC[C@H](O)C[C@@H]5[C@H](O)C[C@]34O)C(C)C)O[C@@H](CO)[C@@H]2O)OC[C@@H](OC)[C@@H]1O [HALITYLOSIDE F] | 1 ×10⁻⁶ M | – | 5
